Experimental data published in the EternaBench riboswitch data.

System: MS2 coat protein
Assay: apparent Kd, MS2 coat protein; higher = weaker binding; RNA-MaP array; FMN 200 µM where present
Procedure, shortened: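 Designs on Illumina sequencing-chip clusters, transcribed by stalled E. coli RNA polymerase, were exposed to SNAP-549-labelled MS2 coat protein in doubling steps from 0.7 or 1.5 nM up to 3 µM, without and then with constant ligand. The buffer held 100 mM Tris-HCl pH 7.5, 80 mM KCl, 4 mM MgCl2, BSA, DTT, yeast tRNA and Tween-20. Apparent Kd values are medians of filtered per-cluster binding-curve fits to green signal normalised to red-channel RNA signal and control-cluster median Fmax.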

[1] = designed as: OFF switch for flavin mononucleotide, no ligand
[2] = ligand present: flavin mononucleotide, designed as: OFF switch for flavin mononucleotide
[3] = designed as: ON switch for flavin mononucleotide, no ligand
[4] = ligand present: flavin mononucleotide, designed as: ON switch for flavin mononucleotide

## UAUAUAUAGUAAGGAUAUGUAAUUAUUUUAUCAACAGAAGGUACUGACAUGAGGAUCACCCAUGUUUUAGUGUGGGCAUGUAGA
[1]
  apparent Kd: 87.9 nM
[2]
  apparent Kd: 111 nM

## UAUAUGUCAGGAUAUUAGUUGUGUUAGAAUUUAACUUCUGCUGAGAAGGGACAUGAGGAUCACCCAUGUUCCUC
[1]
  apparent Kd: 15.9 nM
[2]
  apparent Kd: 21.2 nM

## UAUCAAUUUAUGGGAUUAGAUUAUGAGGAUAUCAUUUUUUUAUACAUGAGGAUCACCCAUGUUUCUGAGAAGGCAUAAUUAAUA
[3]
  apparent Kd: 16.9 nM
[4]
  apparent Kd: 6.29 nM

## UAUGACAUGAGGAUCACCCAUGUCAGCGAGAAAUGAGAGUCACAGGAUAUGUUUUCGGCCGGCAGACAGAAGGGUGACCCUGAG
[3]
  apparent Kd: 10.9 nM
[4]
  apparent Kd: 7.02 nM

## UAUGUGUCAGGAUAUUAGUAGUAUAUAGAUAUAUAUAUUACUGAGAAGGGACAUGAGGAUCACCCAUGUACCUU
[1]
  apparent Kd: 16.5 nM
[2]
  apparent Kd: 19.1 nM

## UAUUACAGAUAAGGAUAUUGACAUGAGGAUCACCCAUGUAUUUGGGAAUGUUUACUGAAUUCUUACGAGAAGGUAUACGUACUU
[1]
  apparent Kd: 128 nM
[2]
  apparent Kd: 98.7 nM

## UAUUAGCUAGGAUAUACAUGAGGAUCACCCAUGUCACGGGUCCACUCAUCCUAUGCGUGUAGAAGGAGCGACCC
[1]
  apparent Kd: 22.9 nM
[2]
  apparent Kd: 26.6 nM

## UAUUAUUUGGAGAAGGACAUGAGGAUCACCCAUGUCGCCGGGCCCGGGAAACCGGGCCCGGCCAUGUAGGAUAUCCGGGUGGUA
[1]
  apparent Kd: 12.7 nM
[2]
  apparent Kd: 13.6 nM

## UAUUCGUUCUAGAAGGUGCAUUUGUUAAACAUGCAAGGAUAUAGACAUGAGGAUCACCCAUGUCUAUGAGACAUCGGCCUCCUU
[1]
  apparent Kd: 7.15 nM
[2]
  apparent Kd: 24.9 nM

## UAUUUAAUCAUAGGAUAUAGUGUGUAAUUUGGACUAGAAGGAUGAAACAUGAGGAUCACCCAUGUGGUAAAUGGGAUACAUUCC
[3]
  apparent Kd: 73.5 nM
[4]
  apparent Kd: 94.5 nM

## UAUUUAUAAUAUUUUAACAUGAGGAUCACCCAUGUCGCUAGACAGGAUAUAUUUUAUUUGUUUAAGUAGAAGGGUCGUAGAUUU
[3]
  apparent Kd: 166 nM
[4]
  apparent Kd: 138 nM

## UCAAAUACUGAGGAUAUAACGACUGAAUCCGCGUUAGAAGGUAGUACAUGAGGAUCACCCAUGUCAACCAGAGG
[2]
  apparent Kd: 18.7 nM

## UCAAGUAUGUAGGAUAUCGAUGUCUGCGGACAUCGAGAAGGACGUACAUGAGGAUCACCCAUGUAACUUGCAUG
[1]
  apparent Kd: 107 nM
[2]
  apparent Kd: 79.4 nM

## UCAAUCACUGGAGGAUAUGUACUAAUUUGCGGUUCCUCGAUAUCUCACAUGAGGAUCACCCAUGUACAGAAGGCUAGUCGGAAA
[1]
  apparent Kd: 783 nM
[2]
  apparent Kd: 99.7 nM

## UCACGGCAUGUAGGAUAUGCAUAGCAUUGCUAUGCAGAAGGACAUGAGGAUCACCCAUGUAUGUAUUCCAUACUAUUCCCGUGU
[1]
  apparent Kd: 7.42 nM
[2]
  apparent Kd: 14.8 nM

## UCACGGGACUGAGGAUAUACAUGAACUAUUUUUGUAGAAGGCAGAAUGUUAGAUUAUACACUAAACAUGAGGAUCACCCAUGUU
[1]
  apparent Kd: 19.1 nM
[2]
  apparent Kd: 16.1 nM

## UCACGGGAUUGAGGAUAUAUAUUAAUUUUUACAAUAGAAGGCAAAUUGUUAGAUUAUUCACUAUACAUGAGGAUCACCCAUGUU
[1]
  apparent Kd: 23.6 nM
[2]
  apparent Kd: 21.7 nM

## UCACGGUAUGUAGGAUAUGCAUAGCAUUGCUAUGCAGAAGGACAUGAGGAUCACCCAUGUAUGUAUUCCAUACAAAUCCCGUGU
[1]
  apparent Kd: 5.68 nM
[2]
  apparent Kd: 5.58 nM

## UCACUCAAGUUAGGAUAUGGAUCGGAAAACGAUCCAGAAGGAACAUGGGAACAUGAGGAUCACCCAUGUUCCAGAAACGAGUGA
[3]
  apparent Kd: 413 nM
[4]
  apparent Kd: 155 nM

## UCAGGCUUCGAGAAGGACAUGAAUCGUAGCAUUGCUACGAUGAAACAUACAUGAGGAUCACCCAUGUAGGAUAUCGGAGUCUGC
[1]
  apparent Kd: 5.14 nM
[2]
  apparent Kd: 5.55 nM

## UCAGUCAUGUAAGGAUAUGCAGCCGUUUCGGCUGCAGAAGGUACUAUAAUUACAUGAGGAUCACCCAUGUUAUAAAAUUUAUAU
[3]
  apparent Kd: 52.5 nM
[4]
  apparent Kd: 19.9 nM

## UCAUAACAUGAGGAUCACCCAUGUGAGGAUAUGAUACUAUGUACUUCGGUACAUAGUAUCAGAAGGCACAUACU
[1]
  apparent Kd: 85 nM
[2]
  apparent Kd: 316 nM

## UCAUAUUUACAAGGAUAUCAAUUAUUUAUACAUCCUACAUGAGGAUCACCCAUGUUUUUAUAUUUUGAGAAGGUGUAAUGUCGG
[3]
  apparent Kd: 44.4 nM
[4]
  apparent Kd: 40.4 nM

## UCAUCGGCAGGAUAUACGAAAGGAGAACUUCUGCGCAAGAUACAUGAGGAUCACCCAUGUAGAAGGGUCGUAUG
[1]
  apparent Kd: 27.8 nM
[2]
  apparent Kd: 88.7 nM

## UCAUGGAAGCAGGAUAUGCUUGUUUAAUUGUUUGCAGAAGGGCUAACAUGAGGAUCACCCAUGUAAGAGGUCUA
[1]
  apparent Kd: 45.8 nM
[2]
  apparent Kd: 34.1 nM

## UCAUUAUAAAUCCAUCAUAACUACAUGAGGAUCACCCAUGUGCAGGAUAUCGAUGGUUUAACUAUCGAGAAGGGCAUUUACAGA
[1]
  apparent Kd: 47.8 nM
[2]
  apparent Kd: 146 nM

## UCAUUGUAAGGAUAUAAAAGCUCGCGGAAUUGCACGGGUUGUUAGAAGGUACAUGAGGAUCACCCAUGUUCCUA
[1]
  apparent Kd: 17.1 nM
[2]
  apparent Kd: 22.1 nM

## UCAUUUCAGUAAGGAUAUUAAAACAUGACGAUACAUGAGGAUCACCCAUGUUAAGAAGGUACUAAUACAAAUAAUGCAUUGUUC
[1]
  apparent Kd: 14.7 nM
[2]
  apparent Kd: 15.5 nM

## UCCAAACAUGAGGAUCACCCAUGUGAGGAUAUGAUACUAUGUACUUCGGUACAUAGUAUCAGAAGGCACAUCCA
[1]
  apparent Kd: 13.6 nM
[2]
  apparent Kd: 22.2 nM

## UCCACUACUGAGAAGGGAUACAUAUGGUUCUAGUCAGGAUAUCGAUACAGUGCAGCAUGAGGACAUGAGGAUCACCCAUGUAUU
[3]
  apparent Kd: 54.6 nM
[4]
  apparent Kd: 36.2 nM

## UCCGAACAUGAGGAUCACCCAUGUGAGGAUAUAGACGUGAAUUAAACACGUAACAAAACUAGAAGGCACUGGGC
[1]
  apparent Kd: 14.7 nM
[2]
  apparent Kd: 13.2 nM

## UCCGCGCGCGUAGGAUAUACAUGAGGAUCACCCAUGUACCCAGAUGGCUUCCUGAAUCUUGCAAUGUAGAAGGACGCCCGUGGG
[1]
  apparent Kd: 37.9 nM
[2]
  apparent Kd: 42.5 nM

## UCCGCGGACAUAGGAUAUACUGCGAAAUUUCUAGUAGAAGGGUGACCGCACGUGCGAACUGUACAUGAGGAUCACCCAUGUACU
[3]
  apparent Kd: 21.4 nM
[4]
  apparent Kd: 23.1 nM

## UCCGUGGCAUCUCGCGCAUGUCUACAUGAGGAUCACCCAUGUCAGGAUAUACGGAAUGUCGUUCCGUAGAAGGGACAAGGGCUG
[1]
  apparent Kd: 243 nM
[2]
  apparent Kd: 116 nM

## UCCUCACAUGAGGAUCACCCAUGUCAGGAUAUACCCAAAGCUGCGAAAAUAUCCAGCUGUAGAAGGGACAGGCU
[1]
  apparent Kd: 18.3 nM
[2]
  apparent Kd: 20.1 nM

## UCCUGGCGAGGAUAUACAAUGUUUUUCGCGUGUAGUUGGAAACAUGAGGAUCACCCAUGUAGAAGGUGCUACUG
[1]
  apparent Kd: 32.6 nM
[2]
  apparent Kd: 25.6 nM

## UCCUUCUGUUGAGGAUAUGUAAGACAGCGGCUGCUAUUGCGGCACGCUGAUACAGAAGGCAACAUGAGGAUCACCCAUGUUCAA
[1]
  apparent Kd: 26.4 nM
[2]
  apparent Kd: 205 nM

## UCCUUGGAAGGAUAUCGAUAGGCUUACAUGAGGAUCACCCAUGUUGGGAUGUCUUUCUGUCGAGAAGGUUCGUUUU
[1]
  apparent Kd: 19.7 nM
[2]
  apparent Kd: 21.4 nM

## UCCUUGUCCUGAGGAUAUCCGUAGUGACCGAAAGGAGAAGGCAGGACAUGAGGAUCACCCAUGUACCCAGAAAACGUGCAGAGU
[1]
  apparent Kd: 48.1 nM
[2]
  apparent Kd: 525 nM

## UCGACUAGCGCCAGUCGAACAUGAGGAUCACCCAUGUACUCCAGAAGGCCGCCCAAGAACGGAGUGGAGGAUAUGGAGGUUCUC
[3]
  apparent Kd: 42.9 nM
[4]
  apparent Kd: 30.4 nM

## UCGAGGUCAGGAUAUACAUGAGGAUCACCCAUGUUGAGAUAAGGUAGGAAAAGAGUAGGUAGAAGGGACGAGAG
[1]
  apparent Kd: 27.6 nM
[2]
  apparent Kd: 30.9 nM

## UCGAUGCUAGGAUAUACUAAUACAACUACUGAAGUGUCUUCACAUGAGGAUCACCCAUGUAGAAGGAGCAUAUA
[1]
  apparent Kd: 59.5 nM
[2]
  apparent Kd: 46.8 nM

## UCGCGAUGAGGAUAUACAUAGAAAUAGAUUCAUGUAAAACUACAUGAGGAUCACCCAUGUAGAAGGCAUUGCGU
[1]
  apparent Kd: 23 nM
[2]
  apparent Kd: 128 nM

## UCGCUCCGUGUAGGAUAUCGUUGUAUUCUGCGGCGAGAAGGACAUGAGGAUCACCCAUGUAUGUUAUUAUCACGCGUGGCGCAA
[1]
  apparent Kd: 21 nM
[2]
  apparent Kd: 18.9 nM

## UCGCUGCGAGGAUAUACAUGAGGAUCACCCAUGUACGGGUCCGGGUCUUCGUCCAUUAGUAGAAGGCGCAGUGA
[1]
  apparent Kd: 52.8 nM
[2]
  apparent Kd: 325 nM

## UCGCUGCGAGGAUAUACAUGAGGAUCACCCAUGUACGGGUCCGGGUCUUCGUCCAUUGGUAGAAGGCGCAGUGA
[1]
  apparent Kd: 23.1 nM
[2]
  apparent Kd: 204 nM

## UCGCUGCGAGGAUAUACAUGAGGAUCACCCAUGUGCGGGUCCGGGUCUUCGUCCAUUGGUAGAAGGCGCAGUGA
[1]
  apparent Kd: 45.3 nM
[2]
  apparent Kd: 554 nM

## UCGGAGAAAGGAUAUACACCAAGGGUAUAGUAGGAUCCUGGACAUGAGGAUCACCCAUGUAGAAGGUUCACUGC
[1]
  apparent Kd: 60.1 nM
[2]
  apparent Kd: 31.1 nM

## UCGGCCCAAGCACAUGAGGAUCACCCAUGUACCACGGCCACCAGAAGGGCAGGGAAGAGGGAUCUGCAGGAUAUGGGCACUAGC
[3]
  apparent Kd: 14.4 nM
[4]
  apparent Kd: 9.6 nM

## UCGGCCGCUGGGUUGUACGAUGACAGAAGGGCACACCGGGUGCCGCACAUGAGGAUCACCCAUGUGCAGGAUAUGUCAUCCUGA
[1]
  apparent Kd: 11.1 nM
[2]
  apparent Kd: 8.25 nM

## UCGGCGCGAGGAUAUACGUUUGCGCGUUUUCGUUUGCGCGUACAUGAGGAUCACCCAUGUAGAAGGCGCGCCGC
[1]
  apparent Kd: 15.1 nM
[2]
  apparent Kd: 29.9 nM

## UCGGCGCGAGGAUAUACGUUUGCUUUUUAGGAUCGUGGCGUACAUGAGGAUCACCCAUGUAGAAGGCGCGCCGC
[1]
  apparent Kd: 13.8 nM
[2]
  apparent Kd: 20.3 nM

## UCGGCGCGAGGAUAUGCGGUUUGUGCUUUGGGCCCUGGCGUACAUGAGGAUCACCCAUGUAGAAGGCGCGCCGC
[1]
  apparent Kd: 19.5 nM
[2]
  apparent Kd: 19.6 nM

## UCGGGCGUAGGAUAUGCUAUCACGGACAUGAGGAUCACCCAUGUCAGAUGUCCGGGCGAGGCAGAAGGGCGGUUUU
[1]
  apparent Kd: 74.1 nM
[2]
  apparent Kd: 120 nM

## UCGGUGCGAGGAUAUACGUUUGCGCGUUUUCGUUUGCGCGUACAUGAGGAUCACCCAUGUAGAAGGCGCGCGGC
[1]
  apparent Kd: 12.4 nM
[2]
  apparent Kd: 13.7 nM

## UCGUACUUUCGAGGAUAUCGGUGAUAUAUAUUACGAGAAGGCGAUUGUUUGUUUUACGUCUUAGACAUGAGGAUCACCCAUGUA
[3]
  apparent Kd: 40.4 nM
[4]
  apparent Kd: 30.5 nM
